In ChEMBL document CHEMBL1145542, “Discovery of a new class of potent, selective, and orally bioavailable CRTH2 (DP2) receptor antagonists for the treatment of allergic inflammatory diseases” (J Med Chem, 2008):

Key:
[1] = biological target: T1, Prostaglandin D2 receptor 2 (Homo sapiens, UniProt Q9Y5Y4); test: Displacement of [3H]PGD2 from human CRTH2 receptor expressed in CHO cells; assay type: cell-based
T1 sequence (Q9Y5Y4 whole entry): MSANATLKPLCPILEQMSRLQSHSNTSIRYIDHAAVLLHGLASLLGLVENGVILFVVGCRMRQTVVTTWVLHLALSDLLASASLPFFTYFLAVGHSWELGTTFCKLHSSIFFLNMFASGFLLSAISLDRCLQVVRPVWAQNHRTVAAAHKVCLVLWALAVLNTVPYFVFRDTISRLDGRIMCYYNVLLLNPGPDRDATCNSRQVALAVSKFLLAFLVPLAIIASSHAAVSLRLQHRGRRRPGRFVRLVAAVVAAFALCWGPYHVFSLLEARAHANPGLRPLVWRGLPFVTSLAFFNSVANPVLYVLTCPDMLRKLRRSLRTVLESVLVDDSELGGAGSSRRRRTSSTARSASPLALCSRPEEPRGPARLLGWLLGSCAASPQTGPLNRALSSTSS
In short: (§1)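 Scintillation proximity competition assay: 2–5 µg human or mouse CRTH2 membranes (nitrogen-cavitation, differential centrifugation) with WGA-SPA beads and 1.5 nM [3H]PGD2 in 10 mM HEPES/KOH pH 7.4, 10 mM MnCl2, protease inhibitors, 1% Me2SO, 90 min shaking at room temperature. Nonspecific binding with 1 µM PGD2. Ki by Cheng–Prusoff, mean of ≥3 independent experiments.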

[2] = biological target: T2, Prostaglandin D2 receptor 2 (Mus musculus, UniProt Q9Z2J6); test: Displacement of [3H]PGD2 from mouse CRTH2 receptor expressed in HEK293 cells; assay type: cell-based; in short: as §1
T2 sequence (Q9Z2J6 whole entry): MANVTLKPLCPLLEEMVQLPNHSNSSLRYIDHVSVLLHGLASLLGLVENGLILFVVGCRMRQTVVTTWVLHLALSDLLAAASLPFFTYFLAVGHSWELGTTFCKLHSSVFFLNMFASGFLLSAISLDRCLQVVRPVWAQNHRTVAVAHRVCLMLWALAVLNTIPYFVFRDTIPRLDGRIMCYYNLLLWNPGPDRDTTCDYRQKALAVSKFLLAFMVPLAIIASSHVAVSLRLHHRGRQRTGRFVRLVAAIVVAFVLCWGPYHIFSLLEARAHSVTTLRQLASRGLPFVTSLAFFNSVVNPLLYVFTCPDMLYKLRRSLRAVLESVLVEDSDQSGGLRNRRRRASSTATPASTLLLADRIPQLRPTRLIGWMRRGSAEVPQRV

[3] = biological target: T1, Prostaglandin D2 receptor 2; test: Antagonist activity at human CRTH2 receptor expressed in CHO cell membrane by [35S]GTP-gamma-S binding assay; assay type: functional, cell membranes
In short: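 [35S]GTPγS binding at 30 °C on 10 µg human CRTH2 membranes in 20 mM HEPES/KOH pH 7.4, 10 mM MgCl2, 10 µg/mL saponin, 3 µM GDP, 150 mM NaCl, 2% Me2SO. PGD2 preincubation 10 min (antagonist mode: 80 nM PGD2), then 0.15 nM [35S]GTPγS for 30 min. Nonspecific binding with 10 µM GTPγS; stopped by centrifugation, scintillation counting.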

[4] = Intrinsic clearance per mg of protein in human liver microsomes at 3 uM; assay type: ADME, Microsome
In short: (§2)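 Rat or human liver microsomes (0.5 mg/mL final) in 0.1 M phosphate pH 7.4 with 3 µM compound (1% DMSO), preincubated at 37 °C, started with 1 mM NADPH. Quenched with cold acetonitrile at 0, 15, 30, 45 min; LC/MS-MS of compound disappearance gives intrinsic clearance.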

[5] = Intrinsic clearance per mg of protein in rat liver microsomes at 3 uM; assay type: ADME, Microsome; in short: as §2
[6] = Apparent permeability across human Caco-2 cell membrane at 10 uM; assay type: ADME, cell-based
In short: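 Caco-2 monolayers grown 21 days on Transwell filters; TEER above 800 ohm·cm² required. 10 µM test compound in HBSS added apically (A to B) or basolaterally (B to A), 2 h at 37 °C. Both compartments sampled, analysed by LC/MS-MS.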

[7] = Lipophilicity, log D of the compound; assay type: physicochemical; conditions: octanol/water
[8] = AUC (0 to last t) in rat at 1 mg/kg, iv; assay type: ADME, organism-based; design: time 0 - last, dose 1 mg/kg, route intravenous; conditions: plasma
In short: (§3)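 Male Sprague–Dawley or Janvier rats, three per route, dosed by oral gavage or iv bolus. Serial blood drawn through an indwelling carotid catheter up to 24 h post dose. Plasma pooled by time point, analysed by LC-MS/MS; non-compartmental analysis.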

[9] = AUC (0 to last t) in rat at 5 mg/kg, po; assay type: ADME, organism-based; design: time 0 - last, dose 5 mg/kg, route oral; conditions: plasma; in short: as §3
[10] = AUC (0 to last t) in Beagle dog at 1 mg/kg, iv; assay type: ADME, organism-based, Canis lupus familiaris; design: time 0 - last, dose 1 mg/kg, route intravenous; conditions: plasma
In short: (§4)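 Three male beagle dogs, crossover design; 1 mg/kg given as a solution, iv bolus and oral gavage. Serial blood sampled up to 48 h post dose. Individual plasma samples analysed by LC-MS/MS; PK parameters derived by non-compartmental analysis.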

[11] = AUC (0 to last t) in Beagle dog at 1 mg/kg, po; assay type: ADME, organism-based, Canis lupus familiaris; design: time 0 - last, dose 1 mg/kg, route oral; conditions: plasma; in short: as §4
[12] = Oral bioavailability in rat at 5 mg/kg; assay type: ADME, organism-based; conditions: in vivo; in short: as §3
[13] = Oral bioavailability in Beagle dog at 1 mg/kg; assay type: ADME, organism-based, Canis lupus familiaris; conditions: in vivo; in short: as §4
[14] = Cmax in rat at 1 mg/kg, iv; assay type: ADME, organism-based; design: dose 1 mg/kg, route intravenous; conditions: in vivo; in short: as §3
[15] = Cmax in rat at 5 mg/kg, po; assay type: ADME, organism-based; design: dose 5 mg/kg, route oral; conditions: in vivo; in short: as §3
[16] = Cmax in Beagle dog at 1 mg/kg, iv; assay type: ADME, organism-based, Canis lupus familiaris; design: dose 1 mg/kg, route intravenous; conditions: in vivo; in short: as §4
[17] = Tmax in rat at 1 mg/kg, iv; assay type: ADME, organism-based; design: dose 1 mg/kg, route intravenous; conditions: in vivo; in short: as §3
[18] = Tmax in rat at 5 mg/kg, po; assay type: ADME, organism-based; design: dose 5 mg/kg, route oral; conditions: in vivo; in short: as §3
[19] = Tmax in Beagle dog at 1 mg/kg, iv; assay type: ADME, organism-based, Canis lupus familiaris; design: dose 1 mg/kg, route intravenous; conditions: in vivo; in short: as §4
[20] = Half life in rat at 1 mg/kg, iv; assay type: ADME, organism-based; design: dose 1 mg/kg, route intravenous; conditions: in vivo; in short: as §3
[21] = Half life in rat at 5 mg/kg, po; assay type: ADME, organism-based; design: dose 5 mg/kg, route oral; conditions: in vivo; in short: as §3
[22] = Half life in Beagle dog at 1 mg/kg, iv; assay type: ADME, organism-based, Canis lupus familiaris; design: dose 1 mg/kg, route intravenous; conditions: in vivo; in short: as §4
[23] = Clearance in rat at 1 mg/kg, iv; assay type: ADME, organism-based; design: dose 1 mg/kg, route intravenous; conditions: in vivo; in short: as §3
[24] = Clearance in Beagle dog at 1 mg/kg, iv; assay type: ADME, organism-based, Canis lupus familiaris; design: dose 1 mg/kg, route intravenous; conditions: in vivo; in short: as §4
[25] = Volume of distribution at steady state in rat at 1 mg/kg, iv; assay type: ADME, organism-based; design: dose 1 mg/kg, route intravenous; conditions: in vivo, read-out: Vdss; in short: as §3
[26] = Volume of distribution at steady state in Beagle dog at 1 mg/kg, iv; assay type: ADME, organism-based, Canis lupus familiaris; design: dose 1 mg/kg, route intravenous; conditions: in vivo, read-out: Vdss; in short: as §4
[27] = biological target: T3, Prostaglandin D2 receptor (Homo sapiens, UniProt Q13258); test: Inhibition of prostaglandin D2 receptor
T3 sequence (Q13258 whole entry): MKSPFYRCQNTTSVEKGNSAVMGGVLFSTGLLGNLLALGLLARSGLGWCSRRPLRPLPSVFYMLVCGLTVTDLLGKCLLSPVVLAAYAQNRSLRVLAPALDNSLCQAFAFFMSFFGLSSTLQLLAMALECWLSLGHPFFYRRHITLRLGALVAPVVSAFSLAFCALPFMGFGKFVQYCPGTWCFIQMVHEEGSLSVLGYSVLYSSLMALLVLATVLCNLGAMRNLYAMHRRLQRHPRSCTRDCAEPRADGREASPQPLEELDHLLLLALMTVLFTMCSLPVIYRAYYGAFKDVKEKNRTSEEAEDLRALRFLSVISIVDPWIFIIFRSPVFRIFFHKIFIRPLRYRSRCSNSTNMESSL

[28] = biological target: Prostaglandin E2 receptor EP2 subtype (Homo sapiens, UniProt P43116); test: Inhibition of prostanoid EP2 receptor
Prostaglandin E2 receptor EP2 subtype, sequence (P43116 whole entry): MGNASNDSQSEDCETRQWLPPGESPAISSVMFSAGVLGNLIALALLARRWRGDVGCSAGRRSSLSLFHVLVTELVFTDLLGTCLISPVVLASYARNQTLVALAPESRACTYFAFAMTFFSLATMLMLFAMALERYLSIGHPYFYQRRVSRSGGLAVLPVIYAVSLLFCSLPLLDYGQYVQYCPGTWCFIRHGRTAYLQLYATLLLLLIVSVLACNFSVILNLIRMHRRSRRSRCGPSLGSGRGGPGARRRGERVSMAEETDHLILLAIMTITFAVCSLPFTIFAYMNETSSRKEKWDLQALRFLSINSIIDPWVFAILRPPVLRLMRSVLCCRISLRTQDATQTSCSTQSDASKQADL

[29] = Inhibition of prostanoid EP3 receptor
[30] = Inhibition of prostanoid EP4 receptor
[31] = Inhibition of prostanoid FP receptor
[32] = Cmax in Beagle dog at 1 mg/kg, po; conditions: in vivo
[33] = Tmax in Beagle dog at 1 mg/kg, po; conditions: in vivo

| Ki [1] [nM] | Ki [2] [nM] | microsomal CLint at 3 µM [4] [µL/min/mg] | Papp at 10 µM [6] [×10⁻⁶ cm/s] | logD [7] | AUC(0-t) [8] [ng·h/mL] | AUC(0-t) [9] [ng·h/mL] | bioavailability [12] [%] | Cmax [14] [ng/mL] | Cmax [15] [ng/mL] | Tmax [17] [h] | Tmax [18] [h] | half-life [20] [h] | half-life [21] [h] | clearance [23] [mL/min/kg] | Vd [25] [L/kg] | SMILES | also measured |
| --- | --- | --- | --- | --- | --- | --- | --- | --- | --- | --- | --- | --- | --- | --- | --- | --- | --- |
| 5.3 | 5 | 5 | 26.4 | -0.5 | 1180 | 1910 | 32 | 1700 | 163 | 0 | 1.5 | 13 | 5.4 | 11.7 | 7 | O=C(O)CN1C(=O)[C@@]2(CC(=O)N(Cc3cc(Cl)ccc3F)C2=O)c2cc(Cl)ccc21 | IC50 [3]: 66 nM; microsomal CLint at 3 µM [5]: 19 µL/min/mg; AUC(0-t) [10]: 637 ng·h/mL; AUC(0-t) [11]: 339 ng·h/mL; bioavailability [13]: 52%; Cmax [16]: 1950 ng/mL; Tmax [19]: 0 h; half-life [22]: 3 h; clearance [24]: 33.3 mL/min/kg; Vd [26]: 5 L/kg; IC50 [27]: > 30000 nM; IC50 [28]: > 30000 nM; IC50 [29]: > 30000 nM; IC50 [30]: > 30000 nM; IC50 [31]: > 30000 nM; Cmax [32]: 68.8 ng/mL; Tmax [33]: 2.67 h |
| 13 | 88 | 3 | 1.8 | -0.4 | 1390 | 319 | 5 | 5060 | 55 | 0 | 1.5 | 0.9 | 8 | 11.7 | 0.3 | O=C(O)CN1C(=O)C2(CC(=O)N(Cc3cc(Cl)ccc3F)C2)c2cc(Cl)ccc21 (single isomer, unassigned; form 1) |  |
